Assay results from PubChem BioAssay AID624165 (Southern Research Specialized Biocontainment Screening …, 2012).
Activity calls are given as the source filed them.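 The calls were made as follows: active = inhibition of 30% or more at any tested concentration; inactive = the rest.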

System: Plasmodium falciparum M18 aspartyl aminopeptidase (PfM18AAP)
Experiment: inhibition of P. falciparum M18 aspartyl aminopeptidase – biochemical, QFRET, H-Glu-NHMec substrate, set 3, selectivity assay for PFM1AAP inhibitor project, dose response (AID 624165)
Conditions: Recombinant PfM18AAP, H-Glu-NHMec fluorogenic cleavage; series mostly up to 100 µM
How it was run: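 System: Purified recombinant PfM18AAP, M18 aspartyl aminopeptidase of Plasmodium falciparum | Input: Enzyme 5 µg/mL | Medium: pH 7.5 Tris, 2 mM CoCl2 | Incubation: Reaction 90 min, room temperature | Measured by: Fluorescence, excitation 370 nm, emission 460 nm | Control set: no-enzyme background wells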

outcome, inactive:
O=C(Nc1ccc2c(c1)OCO2)C1CCN(S(=O)(=O)c2ccc(Cl)s2)CC1, O=C(NCc1ccccc1F)C1CCN(S(=O)(=O)c2ccc(Br)s2)CC1, O=C(NCc1ccc2c(c1)OCO2)C1CCN(S(=O)(=O)c2ccc(Br)s2)CC1, O=C(NCc1cccc(F)c1)C1CCN(S(=O)(=O)c2ccc(Br)cc2)CC1, O=C(NCc1ccc2c(c1)OCO2)C1CCN(S(=O)(=O)c2cc(Br)c(Br)s2)CC1, O=C(NCc1ccc(F)cc1)C1CCN(S(=O)(=O)c2ccc(Cl)s2)CC1, O=C(NCCc1ccc2c(c1)OCO2)C1CCN(S(=O)(=O)c2ccc(Br)s2)CC1, O=C(Nc1ccc2c(c1)OCO2)C1CCN(S(=O)(=O)c2ccc(Br)cc2)CC1, O=C(NCc1ccc(F)cc1)C1CCN(S(=O)(=O)c2cc(Br)c(Br)s2)CC1, O=C(NCc1ccccc1F)C1CCN(S(=O)(=O)c2cc(Br)c(Br)s2)CC1, O=C(NCc1ccccc1F)C1CCN(S(=O)(=O)c2ccc(Cl)s2)CC1, O=C(NCCc1ccc2c(c1)OCO2)C1CCN(S(=O)(=O)c2ccc(Cl)s2)CC1, O=C(Nc1ccc2c(c1)OCO2)C1CCN(S(=O)(=O)c2ccc(Br)s2)CC1, O=C(NCc1ccccc1F)C1CCN(S(=O)(=O)c2ccc(Br)cc2)CC1, O=C(NCCc1ccc2c(c1)OCO2)C1CCN(S(=O)(=O)c2cc(Br)c(Br)s2)CC1, O=C(NCc1ccc(F)cc1)C1CCN(S(=O)(=O)c2ccc(Br)cc2)CC1
